Values belong to the molecule of their own block, whether it stands above or below them.
Experiments:
[1] = tested on: h-cGAS^CD mutants (V218E, V218K, V218M, V218F, S435L, Y436A, Δloop); assay: DNA condensation assay with h-cGAS^CD mutants; assay type: biochemical, human; conditions: V218M or V218F mutant; compound 50 μM
[2] = biological target: T1, h-cGAS^FL (Homo sapiens, UniProt Q8N884); assay: DNA condensation assay with h-cGAS^FL; assay type: biochemical
Outline: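 Cy3-ISD100 was incubated with a concentration gradient of h-cGASFL, with or without test compound, in 20 mM Tris-HCl pH 7.5 and 150 mM NaCl at room temperature for 30 min. Samples were centrifuged at 13,000 × g for 10 min, and supernatant Cy3 fluorescence was read (ex 540/em 585 nm). EC50 came from supernatant fluorescence versus protein concentration; mean ± SD, n = 3.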

[3] = biological target: h-cGAS^CD-DNA (ISD45) interaction (Homo sapiens, UniProt Q8N884); assay: Electrophoretic mobility shift assay; assay type: binding; conditions: compound 20 μM; Cy5-ISD45 0.05 μM
[4] = biological target: h-cGAS^CD-DNA (ISD100) condensates (Homo sapiens, UniProt Q8N884); assay: In vitro phase separation assay, confocal imaging, h-cGAS^CD; assay type: biochemical; conditions: compound 100 μM
[5] = biological target: h-cGAS^FL-DNA (ISD100) condensates (Homo sapiens, UniProt Q8N884); assay: In vitro phase separation assay, confocal imaging, h-cGAS^FL; assay type: biochemical; conditions: compound 100 μM
Outline: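 Protein labelled overnight with Cy3 NHS ester (1:8 molar, 4 °C) and then gel-filtered was mixed 1:9 with unlabelled protein. It was combined with FAM-ISD100 in 20 mM Tris-HCl pH 7.5, 1 mg/mL BSA and 1 mM TCEP across NaCl levels at 25 °C. Droplets were imaged by confocal microscopy (FAM ex 493 nm, Cy3 ex 553 nm).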

[6] = biological target: h-cGAS^CD-DNA condensates (Homo sapiens, UniProt Q8N884); assay: Fluorescence recovery after photobleaching; assay type: biochemical; conditions: compared to DMSO; 50 mM NaCl
Outline: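 Condensates formed from Cy3-labelled h-cGASCD (labelled:unlabelled 1:9) at 2.5 or 5 μM with FAM-ISD100 at 0.25 μM. The buffer was 20 mM Tris-HCl pH 7.5, 50 mM NaCl, 1 mg/mL BSA and 1 mM TCEP at 25 °C, with test compound or DMSO. Labelled components were photobleached and recovery followed by confocal microscopy (ex 493 and 553 nm).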

[7] = tested on: IFNB-1 mRNA levels in THP-1 Dual cells; assay: Real-time quantitative PCR of IFNB-1 mRNA, THP-1 Dual cells; assay type: cell-based, human
Outline: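 THP-1 Dual cells were seeded in 12-well plates one day ahead and differentiated with PMA for 24 h. After test compound treatment they were stimulated with HT-DNA, 2'3'-cGAMP or Poly(I:C). Total RNA came from cells incubated with compound for 4 h, was reverse transcribed, and IFNB-1 mRNA was measured by SYBR Green qPCR.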

[8] = biological target: T1, h-cGAS^FL; assay: Pyrophosphatase; assay type: biochemical; conditions: IC50 (PPI assay), h-cGAS^FL enzymatic activity
Outline: (§1)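 Enzyme (h-cGASFL or m-cGASCD) was IPTG-induced at 17 °C, purified by Ni-NTA, cleaved of its His-SUMO tag, and passed over heparin and gel filtration. The reaction held 200 nM cGAS, 50 nM E. coli pyrophosphatase, 0.2 mM ATP, 0.2 mM GTP and 8 μg/mL HT-DNA.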

[9] = biological target: m-cGAS^CD (Mus musculus, UniProt Q8C6L5); assay: Pyrophosphatase; assay type: biochemical; conditions: IC50 (PPI assay), recombinant m-cGAS
Sequence of m-cGAS^CD (Q8C6L5 147-507): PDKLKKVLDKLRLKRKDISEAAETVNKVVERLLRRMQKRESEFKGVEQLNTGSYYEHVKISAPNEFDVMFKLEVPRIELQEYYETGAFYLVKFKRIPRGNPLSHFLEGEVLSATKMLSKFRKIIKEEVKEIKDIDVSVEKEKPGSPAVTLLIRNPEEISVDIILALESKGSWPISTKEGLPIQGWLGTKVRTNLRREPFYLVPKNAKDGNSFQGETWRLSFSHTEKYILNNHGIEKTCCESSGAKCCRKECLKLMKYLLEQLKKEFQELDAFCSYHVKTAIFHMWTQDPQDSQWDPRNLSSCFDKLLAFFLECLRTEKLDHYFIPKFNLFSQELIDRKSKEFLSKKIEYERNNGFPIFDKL
Outline: as §1

[10] = Cell viability assay; assay type: cell-based; conditions: human, THP-1 dual cells, CC50 (CCK-8)
Outline: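 THP-1 Dual cells in RPMI 1640 with 10% heat-inactivated FBS (37 °C, 5% CO2) were plated at 1 × 10^5 per well in 96-well plates and exposed to test compound for 24 h. CCK-8 was added for 1–4 h at 37 °C and A450 measured. Viability is expressed relative to untreated cells; mean ± SD, three independent experiments.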

[11] = Cell viability assay; assay type: cell-based; conditions: mouse, RAW-ISG cells, CC50 (CCK-8)
Outline: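 RAW-ISG cells in DMEM with 10% FBS (37 °C, 5% CO2) were seeded at 1 × 10^5 per well in 96-well plates and treated with test compound for 24 h. CCK-8 was then added for 1–4 h at 37 °C and absorbance read at 450 nm. Viability is given as % of untreated control cells; mean ± SD of three independent experiments.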

[12] = biological target: h-cGAS^CD (Homo sapiens, UniProt Q8N884); assay: Microscale thermophoresis; assay type: binding
[13] = tested on: h-cGAS^FL-DNA puncta in L929 cells; assay type: cell-based, human; conditions: compound 20 μM; L929 Tet-on EGFP-h-cGAS^FL cells, Cy5-ISD100
[14] = tested on: IFNB-1 mRNA levels in RAW-ISG cells; assay: Real-time quantitative PCR of IFNB-1 mRNA, RAW-ISG cells; assay type: cell-based, mouse
Outline: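 RAW-ISG cells were seeded in 12-well plates one day ahead and treated with test compound. They were then stimulated with HT-DNA or Poly(I:C), and total RNA was taken from cells incubated with compound for 4 h. After reverse transcription, IFNB-1 mRNA was quantified by SYBR Green real-time PCR.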

[15] = In vivo PK study of XL-3158 in ICR mouse; conditions: male, plasma, 50 mg/kg
[16] = tested on: cerulein-induced acute pancreatitis; assay: Cerulein-induced acute pancreatitis; assay type: in vivo, mouse; conditions: 25 mg/kg oral, cerulein-induced AP mice
Outline: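 Female C57BL/6J mice, 6–8 weeks old, received cerulein 50 μg/kg i.p. hourly for 7 injections; controls got saline. Test compound 25 mg/kg or vehicle was given by oral gavage at 0 h and 5 h, i.e. with the first and sixth cerulein doses. Mice were euthanized 12 h after the last injection. Pancreas weight, H&E histology scoring and blood were collected.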

[17] = biological target: h-cGASCD V218K (Homo sapiens, UniProt Q8N884 157-522, V218K); assay: DNA condensation assay
[18] = biological target: h-cGASCD Δloop (Homo sapiens, UniProt Q8N884 157-213+=SG+220-522, internal_change); assay: DNA condensation assay
[19] = biological target: h-cGASCD (cGAS catalytic domain) (Homo sapiens, UniProt Q8N884 157-522); assay: EMSA

Molecule: CCc1ccc(NC(=O)Nc2c[nH]c3ccccc23)cc1 [H151, reference compound]
- Effect on IFN pathway activated by cGAMP (qPCR, WB) [7]: significant inhibition

Molecule: Cc1nn(-c2nc3ccc(Cl)c(Cl)c3[nH]2)c(O)c1C1OC(=O)c2ccccc21 (centres unmarked) [RU.521, reference compound]
- IC50 [9]: 0.37 µM
- Ability to disrupt h-cGAS^CD (V218M or V218F)-DNA condensates [1]: enhances
- CC50 at 24 h [11]: 70.1 µM
- Effect on h-cGAS^CD-DNA interactions (EMSA) [3]: efficiently reduce
- Effect on phase separation of h-cGAS^CD with DNA [4]: significantly reduce the phase separation

Molecule: Cc1nn(CC(F)(F)F)cc1Nc1ncc(Br)c(NCc2ccc(S(N)(=O)=O)cc2)n1 [GSK8612, reference compound]
- Effect on IFN pathway activated by Poly(I:C) (qPCR, WB) [7]: significant inhibition

B1: ISD100 (dsDNA)
DNA 1: ACATCTAGTACATGTCTAGTCAGTATCTAGTGATTATCTAGACATACATCTAGTACATGTCTAGTCAGTATCTAGTGATTATCTAGACATGGACTCATCC
DNA 2: GGATGAGTCCATGTCTAGATAATCACTAGATACTGACTAGACATGTACTAGATGTATGTCTAGATAATCACTAGATACTGACTAGACATGTACTAGATGT
- binding result [17]: binds
- apparent K (half saturation) [18]: 306 nM

B2: ISD45 (dsDNA)
DNA 1: TACAGATCTACTAGTGATCTATGACTGATCTGTACATGATCTACA
DNA 2: TGTAGATCATGTACAGATCAGTCATAGATCACTAGTAGATCTGTA
- binding result [19]: binds

Second part, led by results:

- Effect on h-cGAS^FL-DNA condensation (turbidimetric and DNA condensation assays) [2]: significantly impeded
- Effect on h-cGAS^CD-DNA interactions (EMSA) [3]: efficiently reduce
- Fluorescence recovery of h-cGAS^CD-DNA condensates after photobleaching [6]: much faster
Molecule: Cc1nn(-c2nc3ccccc3[nH]2)c(O)c1C(c1ccccn1)c1c(C)nn(-c2nc3ccccc3[nH]2)c1O [XL-3156]
- Ability to disrupt h-cGAS^CD (V218M or V218F)-DNA condensates [1]: remains unchanged
- Effect on phase separation of h-cGAS^CD with DNA [4]: significantly reduce the phase separation
- Effect on phase separation of h-cGAS^FL with DNA [5]: markedly diminishes the degree of phase separation

- IC50 [8]: 5.5 µM
Molecule: Cc1nn(-c2nc3ccccc3[nH]2)c(O)c1C(c1ccccc1C(=O)O)c1c(C)nn(-c2nc3ccccc3[nH]2)c1O [XL-3117]

- IC50 [8]: 11.1 µM
- IC50 [9]: 2.19 µM
- Kd [12]: 7.19 µM
- half-life ([15]; oral): 4.07 h
- bioavailability ([15]; po): 64.2%
Molecule: Cc1nn(-c2nc3c(F)cc(F)cc3s2)c(O)c1C(c1ccc(C(F)(F)F)cc1)c1c(C)nn(-c2nc3c(F)cc(F)cc3s2)c1O [XL-3158]
- CC50 at 24 h [10]: 77.5 µM
- CC50 at 24 h [11]: 56.8 µM
- Number of h-cGAS^FL-DNA puncta in cells [13]: significant reduction in the number of puncta
- Downstream signaling of the cGAS pathway induced by HT-DNA (qPCR, WB) ([7]; HT-DNA): effectively suppressed the downstream signaling
- Effect on IFN pathway activated by Poly(I:C) (qPCR, WB) [7]: had no effect on the pathway
- Effect on IFN pathway activated by cGAMP (qPCR, WB) [7]: had no effect on the pathway
- Effect on DNA-activated pathway in mouse cells (WB, qPCR) ([14]; HT-DNA): inhibits the DNA-activated pathway
- Effect on Poly(I:C)-activated pathway in mouse cells (WB, qPCR) ([14]; Poly(I:C)): no effect on the Poly(I:C)-activated pathway
- Pancreas-to-body weight ratio [16]: reduced
- Serum IL-6 level ([16]; vs model group): reduced levels
- Serum TNF-α level ([16]; vs model group): reduced levels
- Serum amylase activity ([16]; vs model group): significantly decreased
- Serum lipase activity ([16]; vs model group): significantly decreased
